Laboratory results taken from ChEMBL document CHEMBL1145341, “Synthesis and biological evaluation of bisindenoisoquinolines as topoisomerase I inhibitors” (2006).
The source made the active and inactive calls. No cut-off for these calls is given here.

Assays:
[1] = system: UACC-62; experiment: Antiproliferative activity against human UACC62 cell line; format: functional
[2] = system: HCT-116; experiment: Antiproliferative activity against human HCT116 cell line; format: functional
[3] = system: DU-145; experiment: Antiproliferative activity against human DU145 cell line; format: functional
[4] = system: OVCAR-3; experiment: Antiproliferative activity against human OVCAR-3 cell line; format: functional
[5] = system: MDA-MB-435; experiment: Antiproliferative activity against human MDA-MB-435 cell line; format: functional
[6] = system: SN12C; experiment: Antiproliferative activity against human SN12C cell line; format: functional
[7] = system: SF-539; experiment: Antiproliferative activity against human SF539 cell line; format: functional
[8] = system: HOP-62; experiment: Antiproliferative activity against human HOP62 cell line; format: functional
[9] = molecular target: T1, DNA topoisomerase 1 (Homo sapiens) (UniProt P11387); experiment: Inhibition of human recombinant Top1-mediated DNA cleavage upto 10 uM
T1 sequence (whole entry): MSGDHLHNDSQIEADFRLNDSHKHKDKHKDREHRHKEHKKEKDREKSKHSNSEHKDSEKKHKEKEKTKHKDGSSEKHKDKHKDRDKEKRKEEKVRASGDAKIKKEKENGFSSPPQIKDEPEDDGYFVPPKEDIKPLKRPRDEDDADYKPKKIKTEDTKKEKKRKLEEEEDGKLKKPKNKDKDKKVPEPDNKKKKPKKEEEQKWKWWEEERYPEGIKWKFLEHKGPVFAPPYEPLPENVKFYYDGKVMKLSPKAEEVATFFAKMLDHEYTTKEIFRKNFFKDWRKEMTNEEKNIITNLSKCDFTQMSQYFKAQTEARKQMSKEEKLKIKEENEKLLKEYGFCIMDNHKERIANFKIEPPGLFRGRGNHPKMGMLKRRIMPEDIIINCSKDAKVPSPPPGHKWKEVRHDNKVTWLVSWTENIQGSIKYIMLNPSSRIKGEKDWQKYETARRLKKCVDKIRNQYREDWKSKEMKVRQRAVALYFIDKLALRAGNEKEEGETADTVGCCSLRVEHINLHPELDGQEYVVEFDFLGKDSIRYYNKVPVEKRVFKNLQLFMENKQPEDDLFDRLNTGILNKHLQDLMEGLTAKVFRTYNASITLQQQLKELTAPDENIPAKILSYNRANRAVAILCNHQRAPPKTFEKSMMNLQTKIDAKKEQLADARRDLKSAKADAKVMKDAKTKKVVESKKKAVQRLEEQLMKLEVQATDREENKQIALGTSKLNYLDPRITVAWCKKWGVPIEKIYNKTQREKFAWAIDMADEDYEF
Method in brief: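 Baculovirus-purified human recombinant Top1. Substrate: 161 bp PvuII/HindIII fragment of pBluescript SK(-), 3′-end labeled with [α-32P]-dGTP by Klenow fill-in, about 50 000 dpm per reaction. Compounds up to 10 µM, 22 °C for 30 min; stopped with 0.5% SDS (final). Denaturing 16% polyacrylamide/7 M urea gels, phosphorimaging. Cleavage scored semiquantitatively (+ to ++++) against a reference indenoisoquinoline and 1 µM camptothecin.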

[10] = system: Panel (12 tumour cell lines); experiment: Net cell kill in ip dosed mouse implanted with 12 human tumor cell lines; format: functional, organism-based

Row | Structure (SMILES) | GI50 [1] [µM] | GI50 [2] [µM] | GI50 [3] [µM] | GI50 [4] [µM] | GI50 [5] [µM] | GI50 [6] [µM] | GI50 [7] [µM] | GI50 [8] [µM] | Activity [9] | Activity [10]
1 | COc1cc2c3c(n(CCCNCCCNCCCN)c(=O)c2cc1OC)-c1cc2c(cc1C3=O)OCO2 | 44 | 43 | > 100 | 0.88 | 68 | 33 | > 100 |  |  | 
2 | O=C1c2ccccc2-c2c1c1ccccc1c(=O)n2CCNCCNCCn1c2c(c3ccccc3c1=O)C(=O)c1ccccc1-2 | 0.331 | 0.029 | 0.182 | 1.66 | 1.66 | 0.178 |  | 0.032 |  | 
3 | O=C1c2ccccc2-c2c1c1ccccc1c(=O)n2CCCNCCCn1c2c(c3ccccc3c1=O)C(=O)c1ccccc1-2 | 6.61 | 0.55 | 1 | 2.95 | 8.91 | 1.55 | 3.63 | 0.794 |  | 
4 | O=C1c2ccccc2-c2c1c1ccccc1c(=O)n2CCCCNCCCn1c2c(c3ccccc3c1=O)C(=O)c1ccccc1-2 | 0.513 | 0.056 | 0.288 | 0.372 | 0.562 | 0.132 |  | 0.028 |  | 
5 | CC(C)(C)OC(=O)N(CCCn1c2c(c3ccccc3c1=O)C(=O)c1ccccc1-2)CCN(CCCn1c2c(c3ccccc3c1=O)C(=O)c1ccccc1-2)C(=O)OC(C)(C)C | 45.7 | 14.1 | > 50.1 | 13.2 | > 50.1 | 39.8 | > 50.1 | 20 |  | 
6 | NCCCn1c2c(c3ccccc3c1=O)C(=O)c1ccccc1-2 | 0.26 | 0.18 | 0.22 | 1.38 | 0.78 | 0.16 | 0.25 | 0.2 |  | 
7 | O=C1c2ccccc2-c2c1c1ccccc1c(=O)n2CCNCCn1c2c(c3ccccc3c1=O)C(=O)c1ccccc1-2 | > 25.1 | > 25.1 | > 25.1 | > 25.1 | > 25.1 | > 25.1 | > 25.1 | > 25.1 |  | 
8 | CC(C)(C)OC(=O)N(CCCCN(CCCn1c2c(c3ccccc3c1=O)C(=O)c1ccccc1-2)C(=O)OC(C)(C)C)CCCn1c2c(c3ccccc3c1=O)C(=O)c1ccccc1-2 | 93.3 | 1.91 | 47.9 | 69.2 | 69.2 | 36.3 | 8.13 | 11 |  | 
9 | O=C1c2ccccc2-c2c1c1ccccc1c(=O)n2CCCNCCNCCCn1c2c(c3ccccc3c1=O)C(=O)c1ccccc1-2 | 0.052 | < 0.01 | < 0.01 | 1.02 | 0.933 | < 0.01 |  | < 0.01 | Active | 
10 | CC(C)(C)OC(=O)N(CCCN(CCn1c2c(c3ccccc3c1=O)C(=O)c1ccccc1-2)C(=O)OC(C)(C)C)CCn1c2c(c3ccccc3c1=O)C(=O)c1ccccc1-2 | > 50.1 | 22.9 | > 50.1 | 21.4 | > 50.1 | > 50.1 | > 50.1 | 22.4 |  | 
11 | O=C1c2ccccc2-c2c1c1ccccc1c(=O)n2CCNCCCNCCn1c2c(c3ccccc3c1=O)C(=O)c1ccccc1-2 | 0.182 | < 0.005 | 0.079 | 0.093 | 0.024 | < 0.005 | 0.155 | 0.339 | Active | inactive
12 | O=C1c2ccccc2-c2c1c1ccccc1c(=O)n2CCCN1CCN(CCCn2c3c(c4ccccc4c2=O)C(=O)c2ccccc2-3)CC1 | > 100 | 35.5 | 24 | > 100 | > 100 | 15.5 | > 100 | 12.9 |  | 
13 | CC(=O)O[C@H]1C(=O)[C@@]2(C)[C@H]([C@H](OC(=O)c3ccccc3)[C@]3(O)C[C@H](OC(=O)[C@H](O)[C@@H](NC(=O)c4ccccc4)c4ccccc4)C(C)=C1C3(C)C)[C@]1(OC(C)=O)CO[C@@H]1C[C@@H]2O |  |  |  |  |  |  |  |  |  | Active
14 | O=C1c2ccccc2-c2c1c1ccccc1c(=O)n2CCNCCNCCNCCn1c2c(c3ccccc3c1=O)C(=O)c1ccccc1-2 | 0.269 | 0.112 | 0.331 | 1.15 | 1 | 0.017 | 0.275 | 0.048 | Active | inactive
15 | O=C1c2ccccc2-c2c1c1ccccc1c(=O)n2CCNCCNCCNCCNCCn1c2c(c3ccccc3c1=O)C(=O)c1ccccc1-2 |  | 0.2 | 0.085 | 0.032 | 0.126 |  | 0.012 | 0.977 |  | 
16 | COc1cc2c3c(n(CCNCCCNCCn4c5c(c6cc(OC)c(OC)cc6c4=O)C(=O)c4ccccc4-5)c(=O)c2cc1OC)-c1ccccc1C3=O | 1.23 | 0.045 | 0.209 | 0.269 | 0.813 | 0.028 | 0.17 | 0.068 |  | 
17 | COc1cc2c3c(n(CCCNCCCNCCCn4c5c(c6cc(OC)c(OC)cc6c4=O)C(=O)c4ccccc4-5)c(=O)c2cc1OC)-c1ccccc1C3=O | 4.27 | 0.331 | 19.5 | 9.55 | 3.98 | 0.24 | 4.17 | 1.51 |  | 
18 | CN(CCCn1c2c(c3ccccc3c1=O)C(=O)c1ccccc1-2)CCCn1c2c(c3ccccc3c1=O)C(=O)c1ccccc1-2 | 2 |  |  | 1.2 | 1.55 | 0.589 | 1.12 |  |  | 
19 | O=C1c2ccccc2-c2c1c1ccccc1c(=O)n2CCCNCCCNCCCn1c2c(c3ccccc3c1=O)C(=O)c1ccccc1-2 | 0.042 | < 0.01 |  | 0.074 | 0.107 | < 0.01 | 0.011 | < 0.01 | Active | inactive
20 | O=C1c2ccccc2-c2c1c1ccccc1c(=O)n2CCCNCCn1c2c(c3ccccc3c1=O)C(=O)c1ccccc1-2 | 5.01 | 1.05 | 1.91 | 8.91 | 2.24 | 11 | 14.5 | 0.977 |  | 
21 | CC[C@@]1(O)C(=O)OCc2c1cc1n(c2=O)Cc2cc3ccccc3nc2-1 [CAMPTOTHECIN] | 0.01 | 0.03 | 0.01 |  | 0.04 | 0.02 | 0.01 | 0.01 |  | 
22 | O=C1c2ccccc2-c2c1c1ccccc1c(=O)n2CCCNCCCCNCCCn1c2c(c3ccccc3c1=O)C(=O)c1ccccc1-2 | 0.562 | < 0.005 | 0.234 | 0.135 | 0.676 | < 0.005 | 0.251 | 0.525 | Active | inactive
